# Measured values: ChEMBL document CHEMBL1687766, “In vitro activity of the new multivalent glycopeptide-cephalosporin antibiotic TD-1792 against vancomycin-nonsusceptible Staphylococcus isolates” (Antimicrob Agents Chemother, 2010)
# Columns and labels:
# Type in all cases: functional
# [1] = system: Staphylococcus aureus; assay: Antimicrobial activity against vancomycin-resistant Staphylococcus aureus isolate PA assessed as bacterial count at 4 times MIC after 24 hrs by colony counting method
# Procedure, shortened: (§1)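 Time-kill in triplicate. Mid-exponential culture (OD600 ~0.3) diluted in supplemented Mueller-Hinton broth to 5 × 10^6 CFU/ml. Daptomycin was run at physiologic calcium, 1.1 to 1.3 mM. […] Samples at 0, 1, 4, 8 and 24 h were diluted in cold saline or vacuum filtered, then spiral-plated on BHI agar for 24 h at 35°C. Value is the log10 CFU/ml change from baseline at 24 h.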
# [2] = system: Staphylococcus aureus; assay: Antimicrobial activity against vancomycin-resistant Staphylococcus aureus isolate MI assessed as bacterial count at 32 times MIC after 24 hrs by colony counting method in presence of 50% human serum
# Procedure, shortened: (§2)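 Time-kill in triplicate, starting inoculum 5 × 10^6 CFU/ml from a mid-exponential culture. Medium was 50% heat-treated, filtered human serum plus 50% broth, final 25 SMHB for TD-1792 and 50 SMHB for daptomycin. Drug at multiples of MIC. Samples to 24 h were plated on BHI agar for 24 h at 35°C. Value is the log10 CFU/ml change from baseline at 24 h.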
# [3] = system: Staphylococcus aureus; assay: Antimicrobial activity against vancomycin-resistant Staphylococcus aureus isolate MI assessed as bacterial count at 16 times MIC after 24 hrs by colony counting method in presence of 50% human serum; procedure, shortened: as §2
# [4] = system: Staphylococcus aureus; assay: Antimicrobial activity against vancomycin-resistant Staphylococcus aureus isolate MI assessed as bacterial count at 8 times MIC after 24 hrs by colony counting method; procedure, shortened: as §1
# [5] = system: Staphylococcus aureus; assay: Antimicrobial activity against vancomycin-resistant Staphylococcus aureus isolate PA after 24 hrs by microdilution method
# Procedure, shortened: (§3)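 Broth microdilution per CLSI, inoculum 5 × 10^5 CFU/ml, Mueller-Hinton broth with 12.5 μg/ml magnesium and 25 μg/ml calcium (SMHB). Daptomycin was instead tested in SMHB at physiologic calcium (final 1.1 to 1.3 mM). Incubation 24 h at 35°C; MIC read; run in duplicate. MBC from 5-μl samples of clear wells plated on BHI agar, 24 h at 35°C.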
# [6] = system: Staphylococcus aureus; assay: Ratio of MIC for vancomycin-intermediate Staphylococcus aureus in presence of 50% human serum to MIC for vancomycin-intermediate Staphylococcus aureus
# [7] = system: Staphylococcus aureus; assay: Antimicrobial activity against vancomycin-intermediate Staphylococcus aureus isolate MU50 assessed as bacterial count at 8 times MIC after 24 hrs by colony counting method
# Procedure, shortened: (§4)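 24-h time-kill run in triplicate in supplemented Mueller-Hinton broth (12.5 μg/ml Mg, 25 μg/ml Ca), adjusted to 1.1–1.3 mM Ca for daptomycin. […] Samples were taken at 0, 1, 4, 8 and 24 h and counted on BHI agar after 24 h at 35°C. Value is log10 CFU/ml change from baseline at 24 h.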
# [8] = system: Staphylococcus aureus; assay: Antimicrobial activity against vancomycin-intermediate Staphylococcus aureus isolate MU50 assessed as bacterial count at 32 times MIC after 24 hrs by colony counting method in presence of 50% human serum
# Procedure, shortened: (§5)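 Triplicate 24-h time-kill in 50% human serum (heated 56°C 1 h, filtered) mixed with supplemented Mueller-Hinton broth, giving final 25 μg/ml Ca broth strength for TD-1792 and 50 for daptomycin. […] Samples from 0 to 24 h were counted on BHI agar (35°C, 24 h). Value is log10 CFU/ml change from baseline.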
# [9] = system: Staphylococcus aureus; assay: Antimicrobial activity against vancomycin-intermediate Staphylococcus aureus isolate NJ992 assessed as bacterial count at 8 times MIC after 24 hrs by colony counting method in presence of 50% human serum; procedure, shortened: as §2
# [10] = system: Staphylococcus aureus; assay: Antimicrobial activity against vancomycin-resistant Staphylococcus aureus isolate NY after 24 hrs by microdilution method in presence of 50% human serum
# Procedure, shortened: (§6)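 Broth microdilution per CLSI, inoculum 5 × 10^5 CFU/ml, 24 h at 35°C, in duplicate. Medium was 50% (vol/vol) human serum plus 50% broth, final 25 SMHB for TD-1792 and 50 SMHB for daptomycin. Serum was heated 56°C for 1 h and filtered through 0.8, 0.5 and 0.22 μm. MBC by plating clear wells on BHI agar.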
# [11] = system: Staphylococcus aureus; assay: Antimicrobial activity against vancomycin-intermediate Staphylococcus aureus isolate MU50 assessed as bacterial count at 8 times MIC after 24 hrs by colony counting method in presence of 50% human serum; procedure, shortened: as §5
# [12] = system: Staphylococcus aureus; assay: Antimicrobial activity against vancomycin-intermediate Staphylococcus aureus after 24 hrs by microdilution method; details: for MBC / MIC50 / MIC90: Staphylococcus aureus, 24 h; procedure, shortened: as §3
# [13] = system: Staphylococcus aureus; assay: Antimicrobial activity against vancomycin-resistant Staphylococcus aureus isolate MI assessed as bacterial count at 16 times MIC after 24 hrs by colony counting method; procedure, shortened: as §1
# [14] = system: Staphylococcus aureus; assay: Antimicrobial activity against vancomycin-intermediate Staphylococcus aureus isolate MU50 after 24 hrs by microdilution method in presence of 50% human serum; details: isolate MU50, 24 h; procedure, shortened: as §6
# [15] = system: Staphylococcus aureus; assay: Antimicrobial activity against vancomycin-intermediate Staphylococcus aureus isolate NJ992 assessed as bacterial count at 32 times MIC after 24 hrs by colony counting method; procedure, shortened: as §4
# [16] = system: Staphylococcus aureus; assay: Antimicrobial activity against vancomycin-intermediate Staphylococcus aureus isolate NJ992 assessed as bacterial count at 8 times MIC after 24 hrs by colony counting method; procedure, shortened: as §4
# [17] = system: Staphylococcus aureus; assay: Antimicrobial activity against vancomycin-intermediate Staphylococcus aureus isolate NJ992 after 24 hrs by microdilution method in presence of 50% human serum; details: isolate NJ992, 24 h; procedure, shortened: as §6
# [18] = system: Staphylococcus aureus; assay: Antimicrobial activity against vancomycin-resistant Staphylococcus aureus isolate PA assessed as bacterial count at 16 times MIC after 24 hrs by colony counting method; procedure, shortened: as §1
# [19] = system: Staphylococcus aureus; assay: Antimicrobial activity against vancomycin-resistant Staphylococcus aureus isolate MI assessed as bacterial count at 8 times MIC after 24 hrs by colony counting method in presence of 50% human serum; procedure, shortened: as §2
# [20] = system: Staphylococcus haemolyticus; assay: Ratio of MIC for vancomycin-intermediate Staphylococcus haemolyticus in presence of 50% human serum to MIC for vancomycin-intermediate Staphylococcus haemolyticus
# Procedure, shortened: (§7)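 Ratio of the broth microdilution MIC (5 × 10^5 CFU/ml, 24 h, 35°C, duplicate) measured in 50% heat-treated human serum/supplemented Mueller-Hinton broth to the MIC measured in supplemented broth alone.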
# [21] = system: Staphylococcus aureus; assay: Antimicrobial activity against vancomycin-resistant Staphylococcus aureus isolate PA after 24 hrs by microdilution method in presence of 50% human serum; procedure, shortened: as §6
# [22] = system: Staphylococcus aureus; assay: Antimicrobial activity against vancomycin-intermediate Staphylococcus aureus isolate NJ992 assessed as bacterial count at 4 times MIC after 24 hrs by colony counting method; procedure, shortened: as §4
# [23] = system: Staphylococcus aureus; assay: Antimicrobial activity against vancomycin-intermediate Staphylococcus aureus isolate NJ992 assessed as bacterial count at 4 times MIC after 24 hrs by colony counting method in presence of 50% human serum; procedure, shortened: as §5
# [24] = system: Staphylococcus aureus; assay: Ratio of MIC for vancomycin-intermediate Staphylococcus aureus isolate NJ992 in presence of 50% human serum to MIC for vancomycin-intermediate Staphylococcus aureus isolate NJ992; procedure, shortened: as §7
# [25] = system: Staphylococcus aureus; assay: Antimicrobial activity against vancomycin-resistant Staphylococcus aureus isolate MI after 24 hrs by microdilution method in presence of 50% human serum; procedure, shortened: as §6
SMILES,log10CFU/ml [1],log10CFU/ml [2],log10CFU/ml [3],log10CFU/ml [4],MBC [5] [µg/mL],MIC [5] [µg/mL],Ratio [6],log10CFU/ml [7],log10CFU/ml [8],log10CFU/ml [9],MBC [10] [µg/mL],MIC [10] [µg/mL],log10CFU/ml [11],MBC50 [12] [µg/mL],MBC90 [12] [µg/mL],MBC [12] [µg/mL],MIC50 [12] [µg/mL],MIC90 [12] [µg/mL],log10CFU/ml [13],MBC [14] [µg/mL],other results
CCCCCCCCCC(=O)N[C@@H](Cc1c[nH]c2ccccc12)C(=O)N[C@H](CC(N)=O)C(=O)N[C@@H](CC(=O)O)C(=O)N[C@@H]1C(=O)NCC(=O)N[C@@H](CCCN)C(=O)N[C@@H](CC(=O)O)C(=O)N[C@H](C)C(=O)N[C@@H](CC(=O)O)C(=O)NCC(=O)N[C@H](CO)C(=O)N[C@@H]([C@H](C)CC(=O)O)C(=O)N[C@@H](CC(=O)c2ccccc2N)C(=O)O[C@@H]1C,3.33,5.11,4.6,5,0.25,0.25,2,4.82,5.23,5.01,0.25,0.25,4.13,1,2,0.25,1,1,4.96,2,MIC [14]: 2 µg/mL; log10CFU/ml [15]: 4.93; log10CFU/ml [16]: 3.86; MBC [17]: 2 µg/mL; MIC [17]: 2 µg/mL; log10CFU/ml [18]: 5.14; log10CFU/ml [19]: 4.69; Ratio [20]: 2; MBC [21]: 0.5 µg/mL; MIC [21]: 0.25 µg/mL; log10CFU/ml [22]: 3.61; log10CFU/ml [23]: 4.78; Ratio [24]: 2; MBC [25]: 1 µg/mL; MIC [25]: 0.5 µg/mL
CN[C@H](CC(C)C)C(=O)N[C@H]1C(=O)N[C@@H](CC(N)=O)C(=O)N[C@H]2C(=O)N[C@H]3C(=O)N[C@H](C(=O)N[C@H](C(=O)NCCCO/N=C(\C(=O)N[C@@H]4C(=O)N5C(C(=O)[O-])=C(C[n+]6ccccc6)CS[C@H]45)c4nc(N)sc4Cl)c4cc(O)cc(O)c4-c4cc3ccc4O)[C@H](O)c3ccc(c(Cl)c3)Oc3cc2cc(c3O[C@@H]2O[C@H](CO)[C@@H](O)[C@H](O)[C@H]2O[C@H]2C[C@](C)(N)[C@H](O)[C@H](C)O2)Oc2ccc(cc2Cl)[C@H]1O,4.06,4.03,4.11,3.27,0.125,0.03,2,4.33,4.81,4.09,0.5,0.25,3.6,0.06,0.125,0.015,0.06,0.125,3.34,0.25,MIC [14]: 0.25 µg/mL; log10CFU/ml [15]: 5; log10CFU/ml [16]: 4.48; MBC [17]: 0.25 µg/mL; MIC [17]: 0.25 µg/mL; log10CFU/ml [18]: 4.17; log10CFU/ml [19]: 4.06; Ratio [20]: 2; MBC [21]: 0.125 µg/mL; MIC [21]: 0.125 µg/mL; log10CFU/ml [22]: 3.84; log10CFU/ml [23]: 3.61; Ratio [24]: 4; MBC [25]: 8 µg/mL; MIC [25]: 2 µg/mL
